Our source for the folding enthalpy and Tm values is the array DNA melting data of Ke et al. (doi:10.1101/2024.01.08.574731).

A short description of data set [1]: folding enthalpy; higher = less favourable; fluorescence melt of hairpins on a sequencing array, two-state fit. Particulars: sodium 0.088 M. A digest of the protocol: (§1)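 Bootstrapped two-state fits yielded melting temperature and folding enthalpy for library hairpins. Cy3 fluorescence, with annealed Cy3 and quencher oligos, was imaged on a sequenced MiSeq flow cell in 50 mM Na-HEPES pH 8.0, 25 mM NaCl in 2.5 °C steps up to 60 °C, and normalised to pre-quench Cy3 and to control constructs. Four replicates were combined by inverse variance, and fitted temperatures were raised by 9.35 °C to match UV melts.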

Data set [2] in a line: melting temperature; fluorescence melt of hairpins on a sequencing array, two-state fit, raised by 9.35 °C to match UV melts. Particulars: sodium 0.088 M. Summed up:
as §1

Regarding GTATCCGAAAGGATATAC ((((((....)))..))), the folding enthalpy in data set [1] was -13.8 kcal/mol. For the same sequence, the Tm in data set [2] amounted to 44.8 °C.
As to GTATCCGAAAGGATTTAC ((((((....)))..))), the folding enthalpy in data set [1] was -12 kcal/mol. In data set [2], the Tm stood at 30.6 °C.
Take GTATCCGGAAACAGATAC (((((.(....).))))): the folding enthalpy in data set [1] is -23.4 kcal/mol. In addition, in data set [2], the Tm was determined as 31.7 °C.
The like results for GTATCCGGAAACGGACAC ((.((((....)))).)) were, in that order, -19.8 kcal/mol and 39 °C.
As for GTATCGCCGAAAGGCTAC (((..(((....)))))), in data set [1], the folding enthalpy was -6.58 kcal/mol. Also, the Tm in data set [2] came to 32.9 °C.
Taken in the same sequence, the figures for GTATCGGGAAACTGATGC (.(((.(....).))).) were -29.6 kcal/mol and 33.1 °C.
Taken in the same sequence, the figures for GTATCTCGAAAGAGCTAC (((.(((....))).))) were -21.8 kcal/mol and 36 °C.
Taken in the same sequence, the figures for GTATCTGGAAACAGACAC ((.((((....)))).)) were -26.2 kcal/mol and 30.7 °C.
Turning to GTATCTGGAAACAGATAC (((((((....))))))), the folding enthalpy in data set [1] is -39.5 kcal/mol. The Tm in data set [2] amounted to 56.1 °C.
Taken in the same sequence, the figures for GTATCTGGAAACGGATAC (((((.(....).))))) were -38 kcal/mol and 44.8 °C.
For GTATGAGGAAACCCATAC (((((.(....).))))), the folding enthalpy in data set [1] is -30.3 kcal/mol. Also, the Tm in data set [2] came to 35.3 °C.
The like results for GTATGCCGAAAGGCGTAC (((.(((....))).))) were, in that order, -26.2 kcal/mol and 63.4 °C.
The like results for GTATGCGAAAGCAGATAC ((((((....)))..))) were, in that order, -12.9 kcal/mol and 36.7 °C.
The like results for GTATGCGAAAGCATTTAC ((((((....)))..))) were, in that order, -8.67 kcal/mol and 30.6 °C.
For GTATGCGCGAAAGCGTAC (((..(((....)))))), the folding enthalpy in data set [1] is -9.22 kcal/mol. In addition, the Tm in data set [2] was 31.3 °C.
Taken in the same sequence, the figures for GTATGGGGAAACCCATGC (.(((((....))))).) were -20.9 kcal/mol and 49 °C.
Taken in the same sequence, the figures for GTATGTACGAAAGTATAC (((..(((....)))))) were -11.4 kcal/mol and 31 °C.
The like results for GTATGTCGAAAGACTAC (((.(((....)))))) were, in that order, -19.2 kcal/mol and 41.3 °C.
Take GTATGTGGAAACACATGC (.(((((....))))).): the folding enthalpy in data set [1] was -24.3 kcal/mol. In data set [2], the Tm amounted to 47.9 °C.
The like results for GTATGTGGAAACATATGC (.((.((....)).)).) were, in that order, -24.1 kcal/mol and 37.5 °C.
The like results for GTATGTGGAAACATGTAC (((..((....))..))) were, in that order, -16.4 kcal/mol and 30.9 °C.
For GTATGTGGAAACGCATAC (((((.(....).))))), the folding enthalpy in data set [1] was -29.7 kcal/mol. In addition, in data set [2], the Tm amounted to 46.9 °C.
In the case of GTATTAGCGAAAGCTTAC (((..(((....)))))), the folding enthalpy in data set [1] was -12.8 kcal/mol. For the same sequence, in data set [2], the Tm was 25.5 °C.
The like results for GTATTCGAAAGAATTTAC ((((((....)))..))) were, in that order, -12.2 kcal/mol and 27.5 °C.
Taken in the same sequence, the figures for GTATTCGGAAACAAATAC (((((.(....).))))) were -10.3 kcal/mol and 22.5 °C.
With GTATTGACGAAAGTCTAC (((..(((....)))))), in data set [1], the folding enthalpy was -8.47 kcal/mol. The Tm in data set [2] was determined as 25.1 °C.
The like results for GTATTGCGAAAGCATTAC (((.(((....))).))) were, in that order, -23.7 kcal/mol and 44.9 °C.
Taken in the same sequence, the figures for GTATTGGGAAACTAATAC (((((.(....).))))) were -22.2 kcal/mol and 34.8 °C.
As to GTATTTCCGAAAGGATAC (((..(((....)))))), the folding enthalpy in data set [1] was -11.8 kcal/mol. Besides, the Tm in data set [2] was 26 °C.
Taken in the same sequence, the figures for GTATTTCGAAAGAAGTAC (((.(((....))).))) were -34.3 kcal/mol and 40.4 °C.
The like results for GTCAAACGAAAGTTGGAC (((.(((....))).))) were, in that order, -24.8 kcal/mol and 49.9 °C.
On to GTCAACACGAAAGTGGAC (((..(((....)))))), for which the folding enthalpy in data set [1] was -19.3 kcal/mol. Further, the Tm in data set [2] turned out to be 38.6 °C.
As for GTCAACCGAAAGGTCGAC (((.(((....))).))), the folding enthalpy in data set [1] is -35.1 kcal/mol. In addition, the Tm in data set [2] is 50.9 °C.
The like results for GTCAACGAAAGTTATGAC ((((((....)))..))) were, in that order, -20.5 kcal/mol and 33.1 °C.
The like results for GTCAACGAAAGTTCAGAC ((((((....)))..))) were, in that order, -11.4 kcal/mol and 28.3 °C.
The like results for GTCAACGAAAGTTGAC ((((((....)))))) were, in that order, -37.4 kcal/mol and 68.9 °C.
